Assay outcomes as filed in PubChem.
LMPTP inh – LMPTP phosphatase inhibitors, primary screen, biochemical, fluorescence intensity, uHTS; Low molecular weight phosphotyrosine protein phosphatase (Homo sapiens), P24666; recombinant LMPTP-A, OMFP fluorogenic substrate; inhibition, % at 20 µM; 360,000 tested, 0.22% active; AID 651560, 2012;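 active = compounds that cut the enzyme signal by at least half of the control window in the single-dose screen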;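 also: plate controls were DMSO wells with enzyme plus substrate for no effect and substrate without enzyme for full effect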
Target sequence (P24666 whole entry, looked up): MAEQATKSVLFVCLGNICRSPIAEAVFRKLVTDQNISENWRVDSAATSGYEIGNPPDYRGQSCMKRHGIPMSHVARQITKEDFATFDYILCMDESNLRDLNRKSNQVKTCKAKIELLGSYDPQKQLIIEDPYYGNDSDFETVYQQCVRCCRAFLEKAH
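test system = LMPTP-A | amount = 0.625 nM LMPTP-A final | reagent = fluorogenic phosphatase substrate OMFP at 400 µM final | incubation = 50 min at room temperature | benchmarks = no-enzyme low control, uninhibited high control | medium = Bis-Tris pH 6.0, DTT, detergent | signal = fluorescence intensity of OMFP turnover product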
Scp-1 inhibitor – Scp-1 phosphatase inhibitors, primary screen, biochemical, colorimetric, uHTS. Carboxy-terminal domain RNA polymerase II polypeptide A small phosphatase 1 (Homo …. Recombinant Scp1, phosphopeptide, malachite green phosphate absorbance. inhibition, % at 20 µM. 340,000 tested, 0.88% active;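 active = inhibition above about 50% at 20 µM, limit read from the data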;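 also: plate controls were DMSO wells with enzyme for no effect and wells lacking enzyme for full effect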
Target sequence (Q9GZU7 76-261 limits assumed): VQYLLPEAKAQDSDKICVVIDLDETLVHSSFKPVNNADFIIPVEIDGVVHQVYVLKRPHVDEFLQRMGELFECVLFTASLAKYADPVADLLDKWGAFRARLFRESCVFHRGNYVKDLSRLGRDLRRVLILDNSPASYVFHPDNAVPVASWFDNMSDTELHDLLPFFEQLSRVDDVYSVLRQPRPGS
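Incubation: 45 min enzyme reaction at room temperature / System: truncated SCP-1 phosphatase (76-261aa) / Reagent: Phospho 17-mer peptide substrate / Buffer or medium: Acidic Tris acetate buffer with magnesium and detergent / Signal: absorbance at 630 nm / Doses: one concentration, 20 µM, with 1.0% DMSO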
Rpn11 block – Rpn11 (PSMD14) deubiquitinase inhibitors, primary screen, biochemical, fluorescence polarization, uHTS | 26S proteasome non-ATPase regulatory subunit 14 (Homo sapiens), O00487 | 360,000 tested, 0.59% active | human 26S proteasome, Ub4-pepOG fluorescence polarization; 20S core pre-blocked with epoxomicin | inhibition, % at 20 µM;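 active = inhibition at 20 µM, scaled to each plate's controls, above about 33%, limit read from the data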
Target sequence (O00487 whole entry, looked up): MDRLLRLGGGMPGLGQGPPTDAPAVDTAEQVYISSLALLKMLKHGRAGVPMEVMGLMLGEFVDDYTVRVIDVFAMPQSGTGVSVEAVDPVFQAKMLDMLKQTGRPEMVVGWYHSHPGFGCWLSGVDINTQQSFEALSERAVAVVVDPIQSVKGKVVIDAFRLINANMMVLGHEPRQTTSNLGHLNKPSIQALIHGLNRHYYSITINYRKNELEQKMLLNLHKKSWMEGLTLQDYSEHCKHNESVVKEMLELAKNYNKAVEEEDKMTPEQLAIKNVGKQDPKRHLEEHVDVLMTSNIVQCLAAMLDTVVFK
STEP inh – STEP phosphatase inhibitors, primary screen, biochemical, fluorescence intensity, uHTS | recombinant STEP, OMFP fluorogenic substrate | 360,000 tested, 0.25% active | inhibition, % at 20 µM | AID 588621, 2011 | Tyrosine-protein phosphatase non-receptor type 5 (Homo sapiens), P54829;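 active = inhibition at 20 µM, scaled per plate between control wells, above about 37%, limit read from the data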;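 also: 0% = DMSO with enzyme and substrate and 100% = substrate only without enzyme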
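Test system: STEP tyrosine phosphatase / Reagent: OMFP at 25 µM / Doses: 20 µM, 1% DMSO / Read-out: percent inhibition scaled to no-enzyme and uninhibited-enzyme controls, plate-pattern corrected / Detection: FITC-channel fluorescence of OMFP product / Medium: Bis-Tris buffer pH 6.0, 2.5 mM DTT, 0.005% Tween 20 / Schedule: 20 min at room temperature, dark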
DNMT1 block – human DNMT1 methyltransferase inhibitors, primary screen, biochemical, molecular beacon, fluorescence, HinP1I cleavage, uHTS | DNA (cytosine-5)-methyltransferase 1 (Homo sapiens), P26358 | inhibition (reported as % activation of signal), % at 10 µM | 360,000 tested, 0.83% active | AID 588458, 2011; in the data active = inhibition above about 50%
The depositor's hits bear a star; . = not tested or not shown. Rows were chosen to be rich in hits. Some 2% of all compounds tested hit in one or more screens of this group.

SMILES | LMPTP inh | Scp-1 inhibitor | Rpn11 block | STEP inh | DNMT1 block
CCOc1ccc(S(=O)(=O)N2CCC(C(=O)Nc3ccccc3N3CCCC3)CC2)cc1 | -0.6 | . | -5.3 | 1.3 | -1.6
CCOc1ccc(NC(=S)NC(=O)/C=C/c2ccco2)cc1 | -1.0 | -4.7 | 1.7 | 3.0 | -4.4
COCCNc1nc(NCc2ccc(C)cc2C)c2sccc2n1 | 59.3* | . | 0.6 | 0.3 | 4.2
CC(C)N(CCCNC(=O)C1CCN(S(=O)(=O)N2CCOCC2)CC1)Cc1ccccc1 | -1.3 | -2.2 | -0.9 | 0.8 | 1.2
Clc1ccc(N=c2ssnc2Cl)nc1 | 78.7* | -10.5 | 10.4 | 31.3 | -5.8
COc1ccccc1CNC(=O)c1cccc(S(=O)(=O)N(C)c2ccccc2)c1 | 0.7 | -5.7 | 2.4 | 0.4 | 4.4
COc1ccc(-c2cnc3c(NC(C)=O)cc(-c4ccsc4)cn23)cc1OC | 0.8 | . | 54.5* | 2.3 | -3.9
CC[n+]1c(/C=C/c2ccc(OC(C)=O)c(OC)c2)ccc2ccccc21 | 0.8 | 55.0* | 0.2 | -1.2 | -3.8
N#CC(C#N)=C(N)/C(C#N)=C/c1cc(O)c(O)c(O)c1 | 50.6* | -0.7 | . | 1.9 | -1.6
Cc1ccc(C(=O)c2ccccc2C(=O)OCC(=O)N2C(C)CCCC2C)cc1 (stereo unspecified) | 0.1 | -12.7 | 4.9 | 3.5 | 1.7
CCc1ccc(NC(=O)C(C)Oc2nnc(-c3cccs3)c(-c3cccs3)n2)cc1 (stereo unspecified) | 1.7 | -4.5 | 15.1 | 0.1 | -11.2
O=C(CCN1C(=O)/C(=C/c2ccccc2Cl)SC1=S)NC1C=CS(=O)(=O)C1 (stereo unspecified) | 8.4 | -10.6 | 0.3 | 3.5 | 54.3*
NS(=O)(=O)c1ccc(N/N=C/c2ccc(O)c(O)c2O)c([N+](=O)[O-])c1 | 65.2* | 48.0 | -23.5 | 5.1 | -5.0
COc1ccc(-c2cc(C#N)nc(N3CCN(C)CC3)n2)cc1 | 0.0 | -5.1 | -2.2 | -0.8 | 2.5
O=C(COc1ccccc1C(=O)N/N=C\c1ccc(O)c(O)c1)N/N=C/c1ccc(O)c(O)c1 | 10.8 | 61.4* | . | -2.4 | 3.9
C=C1c2cccc(O)c2C(O)=C2C(=O)[C@]3(O)C(O)=C(C(N)=O)C(=O)[C@@H](N(C)C)[C@@H]3[C@@H](O)[C@H]12 | 87.9* | 39.3 | 15.2 | 25.4 | 90.3*
O=C(Nc1ccc(Cl)c([N+](=O)[O-])c1)c1ccc(NCCCN2CCOCC2)c([N+](=O)[O-])c1 | 4.0 | -3.9 | 53.8* | 5.8 | -1.7
C=CCOc1ccc(/C=C/C(=O)OCC(=O)N2CCN(S(=O)(=O)c3ccc(C)cc3C)CC2)cc1 | 1.5 | -7.5 | 0.8 | -1.5 | 10.3
CCOc1ccc(S(=O)(=O)NNS(=O)(=O)c2ccc(C)cc2C)cc1 | -1.3 | -2.0 | 0.3 | -0.7 | 1.1
O=C(NN=Cc1ccc(O)c(O)c1)c1ccccc1 | 3.6 | . | -4.9 | 1.6 | 12.7
Cc1cc2cc(CNC(=O)Nc3cccc(Cl)c3)ccc2n1C | 3.9 | -12.2 | -8.1 | -0.3 | 68.9*
CC(=O)OC[C@@H]1CN(Cc2ccccc2)C[C@H](n2cnc3c(N4CCOCC4)ncnc32)O1 | -1.4 | . | -2.8 | 4.8 | 7.5
COC(=O)C(C)NC(=O)C1CCCN1C(=O)CNC(=O)OCc1ccccc1 (stereo unspecified) | -0.2 | -12.1 | -2.8 | 0.8 | 2.9
O=C(NCc1ccco1)c1cccc2c1C(=O)c1ccc(/C=C/c3ccccc3)cc1S2(=O)=O | 4.6 | 74.9* | 16.1 | -1.9 | 13.4
COc1ccc(Cl)cc1NC(=S)NCCN1CCOCC1 | 0.7 | -5.4 | -0.2 | 2.6 | -2.0
SMILES | LMPTP inh | Scp-1 inhibitor | Rpn11 block | STEP inh | DNMT1 block
O=C(C(=O)N1CCCN(Cc2ccc(F)cc2)CC1)c1ccccc1 | -0.9 | . | . | . | .
O=C1c2c(O)cccc2Cc2cccc(O)c21 | 29.9 | -10.0 | -56.9 | 10.4 | 94.8*
CC(=O)Nc1ccc(CNc2nc(NCC3CC3)nc3ccsc23)cc1 | 59.6* | . | 2.1 | 3.7 | -0.3
COCCNC(=S)N/N=C(\C)c1ccc(OC)cc1 | -0.5 | -5.3 | -11.4 | -1.6 | 3.5
CCCc1c(C(=O)N/N=C/c2cccs2)nnn1-c1nonc1N | 7.3 | 29.9 | -4.5 | 1.4 | 19.9
COc1ccc(Nc2ccnc3ccccc23)cc1 | 56.0* | -0.5 | 0.0 | 1.0 | 0.3
O=C(O)c1ccc(N2Cc3ccccc3C2)cc1O | -1.4 | 71.2* | 6.3 | 4.3 | 8.3
C#CCOCCOCCOCCNc1nc(N2CCN(C(=O)CCCCCCCCCCNC(=O)[C@H](CO)n3cc(CCCSC)nn3)CC2)nc(N2CCN(C(=O)CCCCCCCCCCNC(=O)[C@H](CCCN=C(N)N)n3cc(C[C@@H](C)CC)nn3)CC2)n1 | 16.8 | 62.7* | 108.1* | 18.6 | -105.4
O=C(O)/C(=C\c1ccc(Cl)c([N+](=O)[O-])c1)c1ccc(S(=O)(=O)N2CCCC2)s1 | 27.5 | 66.2* | -1.5 | 5.6 | 72.3*
Cc1ccc(-n2c(SCC(=O)NCC3CCCO3)nc3ccccc3c2=O)cc1 (stereo unspecified) | -1.2 | -2.4 | -66.4 | -1.2 | -2.5
Cc1ccc(S(=O)(=O)NC(=O)C2(C)CCN2C(=O)C2CCCCC2)nc1 (stereo unspecified) | -1.0 | . | -1.0 | 1.8 | 0.0
COC(=O)[C@@]1(C)[C@H]2C(=O)N(C)C(=O)[C@H]2[C@H]2CN=C(SC)N21 | 0.2 | -4.0 | -4.4 | 1.6 | 4.3
COC(=O)c1ccc2c(c1)C(=O)/C(=C/c1ccc(O)cc1)O2 | 7.1 | 18.1 | 23.3 | -0.6 | -4.9
Cc1ccc2cc(NC(=O)C3(C)CCN3C(C)C)ccc2n1 (stereo unspecified) | -2.4 | . | -4.1 | 1.4 | -0.1
COc1ccc(Nc2nc(OC)nc(OC)n2)cc1 | -1.3 | 0.8 | 2.2 | -0.8 | -3.6
CC(C)(C)S(=O)N1Cc2cc(C(=O)N3CCc4ccccc4C3)nc(-c3cccc(-c4ccncc4)c3)c2[C@H]1CCO (stereo partly specified) | 12.3 | . | 12.6 | -0.2 | -20.2
CCc1nc2c(OCCOc3ccc(F)cc3)cccn2c1N(C)C(=O)C(C)C | -1.4 | . | -1.8 | -1.1 | 0.3
Cc1nc(Nc2ccc(Cl)cc2Cl)sc1C(=O)Nc1ccccc1 | 3.9 | -3.1 | 5.6 | -1.8 | -1.5
Clc1nssc1=Nc1ccc(Br)cc1 | 50.5* | -0.8 | 4.2 | 7.2 | -3.4
CCOc1ccc(C(=O)Nc2ccc(NC(=O)c3cccs3)cc2)cc1[N+](=O)[O-] | -1.0 | -7.4 | -4.1 | 1.3 | 26.1
COc1cccc(CN(C)C(=O)c2[nH]c(C)c(C(C)=O)c2C)c1OC | -0.8 | -12.4 | 18.0 | -3.3 | -2.5
CC(=Cc1ccccc1)C=C1SC(=S)N(CCCC(=O)Nc2ccc(C(=O)O)cc2)C1=O | 61.4* | . | 15.9 | -0.9 | 10.1
O=C(C=P(c1ccccc1)(c1ccccc1)c1ccccc1)c1ccccc1-c1ccccc1C(=O)C=P(c1ccccc1)(c1ccccc1)c1ccccc1 | 58.6* | 35.7 | 36.9 | 7.2 | 7.9
